MrgX1 PAM: allosterically activates human MrgX1 receptor signaling; Q96LB2; B-score at 10 µM; MrgX1-HEK293, Fluo-4 calcium flux, FDSS; hits give high values; hit rate 0.63% among 310,000;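 active = plate-corrected calcium response at least 3 library SD above typical, normal starting fluorescence, not activating the receptor alone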;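 also: compound read alongside a low EC10 to EC30 dose of BAM8-22 agonist; peak minus trough fluorescence over baseline measured at the second addition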
Target sequence (Q96LB2 whole entry, looked up): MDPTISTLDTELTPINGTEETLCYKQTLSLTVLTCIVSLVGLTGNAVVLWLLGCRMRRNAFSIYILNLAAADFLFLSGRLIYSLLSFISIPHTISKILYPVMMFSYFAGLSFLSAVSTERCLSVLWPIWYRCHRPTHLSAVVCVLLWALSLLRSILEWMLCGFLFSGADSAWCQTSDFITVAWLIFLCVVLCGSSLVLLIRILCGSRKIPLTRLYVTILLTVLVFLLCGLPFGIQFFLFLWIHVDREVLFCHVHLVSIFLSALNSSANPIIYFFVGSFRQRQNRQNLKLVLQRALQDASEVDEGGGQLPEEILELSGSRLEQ
RGS4 block: human RGS4 inhibition; AID 463165; hit rate 0.45% among 310,000; B-score at 10 µM; HEK293 M3R/RGS4 inducible, Fluo-4 calcium flux; hits give high values; triggered by carbachol at its EC20;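 active = B-score, a plate-corrected calcium signal, over three deviations above library mean, with baseline fluorescence within five deviations of library mean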;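 also: RGS4 expression induced by doxycycline in cells with stable M3 receptor; B-score is computed from the integrated fluorescence ratio over baseline after carbachol; higher B-score means a larger calcium signal and so more RGS4 inhibition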
Target sequence (P49798 whole entry, looked up): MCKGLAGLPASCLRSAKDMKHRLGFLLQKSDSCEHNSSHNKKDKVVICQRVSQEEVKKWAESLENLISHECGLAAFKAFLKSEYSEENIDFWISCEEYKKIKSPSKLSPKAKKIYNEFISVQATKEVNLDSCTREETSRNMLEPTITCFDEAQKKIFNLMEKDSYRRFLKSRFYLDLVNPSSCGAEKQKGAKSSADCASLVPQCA
RGS4 pot: RGS4 potentiation or activation. hit rate 0.92% among 310,000. AID 463111. HEK293 M3R/inducible RGS4, carbachol calcium flux Fluo4; hits give low values. B-score at 10 µM;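 active = B-score of the integrated calcium signal more than 4 SD below the library mean, with starting fluorescence not abnormally high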;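 also: negative B-score means reduced calcium response which marks RGS4 activation or potentiation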
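Assay system: Inducible-RGS4 HEK293 cells carrying M3 receptor | Schedule: Compound preincubation 20 min at room temperature before agonist | Signal: Kinetic calcium fluorescence imaging with Fluo4-AM dye, 2 µM | Read-out basis: B score from integrated fluorescence ratio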
MrgX1 antag: blocks BAM8-22 activation of human MrgX1 receptor; hit rate 1.3% among 310,000; B-score at 10 µM; MRGX1-HEK293 calcium flux, Fluo-4, BAM8-22 antagonism; hits give low values; Q96LB2; AID 588676;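 active = calcium-response B-score plate-corrected more than 3 library SD below zero, starting fluorescence within 5 deviations, no agonist response on first addition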;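 also: peak minus trough fluorescence over baseline after final BAM8-22 challenge near maximal dose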
MrgX1 ag: human MrgX1 receptor agonism, primary screen; MrgX1-HEK293 cells, Fluo-4 calcium fluorescence, agonist mode; hits give high values; B-score at 10 µM; hit rate 0.44% among 310,000; AID 588627;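 active = calcium response B-score plate-corrected fluorescence ratio at least 3 library SD, with starting fluorescence B-score inside 5 SD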
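Material: HEK293 cells stably expressing human MrgX1 receptor | Quantity: 15,000 cells per well | Times: Cells plated overnight, dye loaded 0.5 h 37 °C, 0.5 h room temperature | Measured by: Kinetic Fluo-4 NW fluorescence of intracellular calcium | Control set: Positive and negative controls per plate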
MrgX1 antag conf: confirmation of human MrgX1 receptor antagonists. shares compounds with MrgX1 antag. MrgX1-HEK293, BAM8-22 calcium flux, Fluo-4; hits give low values. hit rate 19% among 2,300. remaining BAM8-22 calcium response % of control (hits give low values), % at 10 µM. AID 602420;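 active = remaining agonist calcium response no higher than 100% minus 3 SD of agonist-only control wells, with starting fluorescence near control levels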;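 also: agonist BAM8-22 given at a near maximal EC90 to ECmax level; peak minus minimum fluorescence divided by baseline after agonist addition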
HEK293 Ca flux: counter-screen for MrgX1 antagonists: effect in parental HEK293 cells. shares compounds with MrgX1 antag. AID 624111. hit rate 2% among 4,000. fluorescence ratio F(max-min)/F0 at 10 µM. Fluo-4 calcium fluorescence, FDSS;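 active = duplicate-averaged calcium fluorescence ratio at least three times the standard deviation of buffer wells, a nonspecific response in parental cells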
HEK293 Ca counter: activity in parental HEK293 cells without MrgX1; hit rate 0.4% among 4,000; shares compounds with MrgX1 antag; parental HEK293 calcium flux, Fluo-4 fluorescence ratio; hits give high values; fluorescence ratio F(max-min)/F0 at 10 µM;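 active = calcium fluorescence ratio, averaged over duplicates, at least 3 SD of the buffer-well ratio, meaning a nonspecific response in receptor-free cells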;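 also: untransfected parental HEK293 lacking MrgX1 used as counterscreen for MrgX1 allosteric activators; fluorescence change taken during the second addition on a kinetic imager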
HEK293 Ca cntr2: MrgX1 activator counter-screen hit in parental HEK293 cells | hit rate 8.7% among 4,000 | Fluo-4 calcium fluorescence (FDSS); hits give high values | fluorescence ratio F(max-min)/F0 at 10 µM | shares compounds with MrgX1 antag;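 active = calcium fluorescence ratio at least three times the spread of buffer wells, meaning a non-specific response in parental cells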
* marks the source's active call; other numbers are inactive results; i = inactive; . = no result given. An excerpt weighted towards active compounds, which were near 3.5% of everything screened.

SMILES | MrgX1 PAM | RGS4 block | RGS4 pot | MrgX1 antag | MrgX1 ag | MrgX1 antag conf | HEK293 Ca flux | HEK293 Ca counter | HEK293 Ca cntr2
CCOc1ccc(S(=O)(=O)NC(=O)c2ccccc2)cc1 | i | i | i | i | i | . | . | . | .
CCOC(=O)N1CCN(C(=O)CCCn2c(=O)[nH]c3ccccc3c2=O)CC1 | i | i | i | -7.4* | i | i | i | i | i
COc1ccc(N=Cc2ccc(-c3ccccc3)o2)cc1 | i | i | i | -6* | i | i | i | i | i
CC(=O)c1ccc(S(=O)(=O)N(C)CC(=O)NCC2CCCCC2)cc1 | i | i | i | i | i | . | . | . | .
COc1ccc(C2=NOC(C(=O)NCCN3CCOCC3)C2)cc1 (stereo not drawn) | i | i | i | i | i | . | . | . | .
Cc1cc(C)n2nc(C(=O)OCC(=O)N(C)C3CCCCC3)nc2n1 | i | i | i | i | i | . | . | . | .
CCOC(=O)C1CCCN(C(=O)CSCc2ccccc2)C1 (stereo not drawn) | i | i | i | -8.9* | i | i | i | i | i
Cc1ccc(-c2cc(-c3ccccc3)nc(N/N=C/c3cccnc3)n2)cc1 | i | i | i | i | i | . | . | . | .
CCOc1ccc(C(=O)NCC(=O)N2CCC3(CC2)NCCc2[nH]cnc23)cc1 | i | i | i | i | i | . | . | . | .
O=C(NCCc1ccccc1)NC1CCCCC1 | i | i | i | -4.8* | i | i | i | i | i
CCCNC(=O)c1nc(C)n(-c2cc(Cl)ccc2Cl)n1 | i | i | i | -8.2* | i | 81%* | i | i | i
Cc1ccc(C(=O)NC(=S)Nc2ccccc2N2CCCC2)cc1[N+](=O)[O-] | i | i | i | -23* | i | i | i | i | i
COc1ccc(N=C2NC(=O)CS2)c([N+](=O)[O-])c1 | i | i | i | i | i | . | . | . | .
Cc1ccc(NC(=O)C(=O)NCCCN2CC(C(=O)O)CC2=O)cc1 (stereo not drawn) | i | i | i | i | i | . | . | . | .
O=C(O)c1cccc(Nc2nc(-c3cccnc3)nc3ccccc23)c1 | i | i | i | i | i | . | . | . | .
CC(C)CCc1noc(CN(C)CCC2CCOCC2)n1 | i | i | i | i | i | . | . | . | .
Cn1cc(S(=O)(=O)CC(=O)Nc2ccc(Br)cc2)c2ccccc21 | i | i | i | -6.1* | i | i | i | i | i
NC(=O)c1ccsc1NC(=O)COC(=O)Cc1cccc2ccccc12 | i | i | i | -6.8* | i | 42%* | i | i | i
CC(=O)Nc1ccc(Sc2ncccc2C(=O)Nc2ccc(OC(F)(F)F)cc2)cn1 | i | i | i | -10* | i | i | i | i | i
CC(=O)NC1CC2CCCC(C1)N2S(=O)(=O)c1ccccc1 (stereo not drawn) | i | i | i | -8.8* | i | i | i | i | i
Cc1nn(CCOc2ccccc2)c(=O)n1-c1ccccc1 | i | i | i | i | i | . | . | . | .
Cc1ccc(-c2cc(C(=O)Nc3ccc(S(=O)(=O)Nc4ncccn4)cc3)[nH]n2)c(O)c1C | i | i | i | i | i | . | . | . | .
Cc1ccc(NC(=O)CSc2ncnc3ccccc23)cc1S(=O)(=O)N1CCCCCC1 | i | i | i | -5.3* | i | 67%* | i | i | i
Cn1cc(CNC(=O)C2CCC(=O)N(Cc3ccccc3F)C2)cn1 (stereo not drawn) | i | i | i | -4.7* | i | i | i | i | i
CC(=O)Nc1cccc(Oc2ncnc3scc(-c4ccc(C)cc4)c23)c1 | i | i | i | i | i | . | . | . | .
SMILES | MrgX1 PAM | RGS4 block | RGS4 pot | MrgX1 antag | MrgX1 ag | MrgX1 antag conf | HEK293 Ca flux | HEK293 Ca counter | HEK293 Ca cntr2
Cc1nnc(Oc2ccccc2F)c2ccccc12 | i | i | i | -6* | i | 85%* | i | i | i
CN1CCN(C(=O)/C(=C/c2cccs2)NC(=O)c2ccco2)CC1 | i | i | i | i | i | . | . | . | .
O=C1C2C3c4ccccc4C(c4ccccc43)C2C(=O)N1CN1CCOCC1 (stereo not drawn) | i | i | i | i | i | . | . | . | .
CC(C)N1CN(c2ccccc2)C(=S)N(c2ccccc2)C1 | i | i | i | i | i | . | . | . | .
O=C(NCc1ccco1)c1cc(-c2ccccc2)nc2ccccc12 | i | i | i | -5.3* | i | i | i | i | i
CCN(CC)S(=O)(=O)c1ccc(N2CCN(CCOc3ccc(OC)cc3)CC2)nc1 | i | i | i | i | i | . | . | . | .
c1ccc(COc2ccc(OCCn3cncn3)cc2)cc1 | i | i | i | -5.9* | i | i | i | i | i
O=c1[nH]c(C2CCCN(S(=O)(=O)c3ccccc3F)C2)nc2c1nnn2Cc1ccccc1Cl (stereo not drawn) | i | i | i | i | i | . | . | . | .
COc1ccc(C2CC(C(F)(F)F)n3nc(C(=O)O)c(Cl)c3N2)cc1OC (stereo not drawn) | i | i | i | -4.5* | i | i | i | i | i
C=CCn1c(SCC(=O)Nc2sccc2C(N)=O)nc2sc(CC)cc2c1=O | i | i | i | i | i | . | . | . | .
CC(=O)Cc1nsc(NC(=O)c2ccccc2Cl)n1 | i | i | i | i | i | . | . | . | .
CCOC(=O)CC1(NC(=O)C2CCC(=O)N(Cc3ccccc3OC)C2)CCCCC1 (stereo not drawn) | i | i | i | i | i | . | . | . | .
COc1ccc2nc(-n3c(C)ccc3C)sc2c1 | i | i | i | -6* | i | i | i | i | i
O=C(CCSc1ccccc1)NC1CCCC1 | i | i | i | -8.8* | i | i | i | i | i
Cc1ccc(C(=O)NC(N(C)C)C(Cl)(Cl)Cl)cc1 (stereo not drawn) | i | i | i | -4.5* | i | i | i | i | i
Cc1cccc(OCC(=O)Nc2ccc(CN3CCOCC3)cc2)c1C | i | i | i | -6.7* | i | i | i | i | i

High-throughput results deposited in PubChem by Johns Hopkins Ion Channel Center.
